Key:
[1] = biological target: T1, P-gp (Homo sapiens, UniProt P08183); details: cited from earlier work
[2] = test system: P-gp; details: in vitro; cited from earlier work
[3] = cited from earlier work
[4] = test system: MRP1; details: cited from earlier work
[5] = Tolerability of tariquidar in healthy volunteers; type: in vivo, human; details: 2 mg/kg BW i.v., 5 healthy male subjects
[6] = Tariquidar concentration in venous plasma by LC/MS; type: in vivo, human
[7] = test system: P-gp; details: rats, cited from earlier work
[8] = Arterial blood and metabolite analysis of; type: in vivo, human; details: 2 mg/kg i.v.
[9] = humans; ref Ulrich Elben, written communication, 2008; cited from earlier work
[10] = biological target: P-gp at the human blood-brain barrier (Homo sapiens, UniProt P08183)
Sequence of P-gp at the human blood-brain barrier (P08183 whole entry): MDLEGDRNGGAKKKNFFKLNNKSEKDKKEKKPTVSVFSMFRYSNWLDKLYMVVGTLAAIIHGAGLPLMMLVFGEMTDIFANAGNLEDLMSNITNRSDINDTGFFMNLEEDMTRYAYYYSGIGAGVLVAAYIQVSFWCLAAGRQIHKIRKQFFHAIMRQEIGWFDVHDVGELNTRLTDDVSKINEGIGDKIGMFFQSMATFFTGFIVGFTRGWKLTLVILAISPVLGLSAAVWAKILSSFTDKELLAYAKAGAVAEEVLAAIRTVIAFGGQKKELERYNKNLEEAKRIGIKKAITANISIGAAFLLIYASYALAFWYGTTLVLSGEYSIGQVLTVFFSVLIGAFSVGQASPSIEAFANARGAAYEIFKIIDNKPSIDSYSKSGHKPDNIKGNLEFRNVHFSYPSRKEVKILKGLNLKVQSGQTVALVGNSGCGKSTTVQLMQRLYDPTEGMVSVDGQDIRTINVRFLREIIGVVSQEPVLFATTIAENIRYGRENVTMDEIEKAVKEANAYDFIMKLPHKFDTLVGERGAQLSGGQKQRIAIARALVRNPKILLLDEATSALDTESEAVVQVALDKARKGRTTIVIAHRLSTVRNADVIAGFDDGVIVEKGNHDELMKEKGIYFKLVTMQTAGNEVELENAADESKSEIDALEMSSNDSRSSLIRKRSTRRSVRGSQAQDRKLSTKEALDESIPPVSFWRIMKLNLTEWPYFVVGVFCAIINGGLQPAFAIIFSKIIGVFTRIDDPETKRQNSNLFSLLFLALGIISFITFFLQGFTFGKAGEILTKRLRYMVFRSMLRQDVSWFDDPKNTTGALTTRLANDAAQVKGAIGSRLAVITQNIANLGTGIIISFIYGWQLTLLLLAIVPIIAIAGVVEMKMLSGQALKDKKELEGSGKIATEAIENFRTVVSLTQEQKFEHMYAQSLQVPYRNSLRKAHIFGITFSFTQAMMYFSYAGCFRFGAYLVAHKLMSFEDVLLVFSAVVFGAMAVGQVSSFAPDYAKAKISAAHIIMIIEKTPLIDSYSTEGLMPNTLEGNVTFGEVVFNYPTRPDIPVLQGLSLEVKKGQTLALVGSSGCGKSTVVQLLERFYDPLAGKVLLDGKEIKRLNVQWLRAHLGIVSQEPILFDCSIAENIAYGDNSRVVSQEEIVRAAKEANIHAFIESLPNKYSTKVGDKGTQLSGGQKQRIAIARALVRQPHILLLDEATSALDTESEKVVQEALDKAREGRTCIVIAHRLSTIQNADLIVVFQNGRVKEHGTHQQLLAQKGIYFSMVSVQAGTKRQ

[11] = biological target: T1, P-gp; test: Rhodamine-123 efflux assay in peripheral white blood cells; type: cell-based
In short: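 Fresh whole blood (18 mL) was drawn from each of the 5 volunteers before dosing. Isolated white blood cells were incubated at 37°C with Rh-123 (0.2 μg/mL) and 10 dilutions of test compound in DMSO (final 0.01 nM–1 μM), in duplicate. Rh-123 accumulation (mean fluorescence per cell) was read by FACS. EC50 came from hyperbolic dose-response fits, given as mean±SD over the 5 donors.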

[12] = test system: P-gp; details: non-human primates, infusion of 20 mg/kg/2 hr; cited from earlier work

T1 sequence (P08183 whole entry): as above

C=C[C@H]1C[N@@]2CC[C@H]1C[C@@H]2[C@@H](O)c1ccnc2ccc(OC)cc12 [quinidine]
CNS pharmacologic effect of loperamide when inhibitor co-administered ([1]; 8 healthy volunteers): caused respiratory depression

COc1cc2c(cc1OC)CN(CCc1ccc(NC(=O)c3cc(OC)c(OC)cc3NC(=O)c3cnc4ccccc4c3)cc1)CC2 [tariquidar, Tariquidar]
Duration of P-gp inhibitory effect after removal from the incubation medium [2]: up to 22 h | Tariquidar-related material in plasma existing as unchanged parent compound ([3]; monkey plasma): > 95% | Elimination half-life ([3]; monkey): 5 h | Inhibition of MRP1 [4]: does not inhibit | Mild adverse events possibly related to study medication [5]: mild hypotension, headache and nausea, each in one patient and dizziness in 2 patients | Tolerability [5]: well tolerated without occurrence of severe or serious adverse events | Plasma concentration of tariquidar during the second PET scan ([6]; 200-240 min after start of infusion, 2 mg/kg i.v., mean±SD): 490 ± 166 ng/mL | Plasma concentration relative to EC50 for inhibition of Rh-123 efflux ([6]; at 24 h after tariquidar infusion): 424 fold | Concentration of unbound tariquidar in plasma ([6]; at the time of the second scan, corrected for 99.5% protein binding): 2.45 ± 0.83 ng/mL | Plasma concentration relative to EC50 for inhibition of Rh-123 efflux ([6]; during second PET scan): 980 fold | concentration at 24 h ([6]; male, human, plasma, intravenous, 2 mg/kg): 212 ± 24 ng/mL | CNS activity of loperamide (reduction in pupil diameter) after inhibitor ([1]; humans, tariquidar 2 mg/kg BW): not affected | Plasma tariquidar concentration at the time of the PET scan ([7]; 15 mg/kg): about 1,400 ng/mL | Increase of (R)-11C-verapamil DVs ([7]; plasma tariquidar levels about 500 ng/mL): 3-4 fold | Increase of the (R)-11C-verapamil DV ([7]; tariquidar 15 mg/kg): 12 fold | Influence of tariquidar on the metabolism of (R)-11C-verapamil [8]: did not have significant influence | Binding to plasma proteins [9]: 99.5% | Maximum increase of brain radioactivity versus baseline (t=40 min) ([10]; scan 1, at 5 min after end of tariquidar infusion (t=75 min), 2 mg/kg i.v.): +74% | Increase of brain radioactivity versus baseline (t=40 min) ([10]; scan 1, at 35 min after end of tariquidar infusion (t=115 min), on average): +10% | EC50 [11]: 0.773 nM

C/C=C/C[C@@H](C)C(=O)[C@H]1C(=O)N[C@@H](C(C)C)C(=O)N(C)CC(=O)N(C)[C@@H](CC(C)C)C(=O)N[C@@H](C(C)C)C(=O)N(C)[C@@H](CC(C)C)C(=O)N[C@@H](C)C(=O)N[C@H](C)C(=O)N(C)[C@@H](CC(C)C)C(=O)N(C)[C@@H](CC(C)C)C(=O)N(C)[C@@H](C(C)C)C(=O)N1C [valspodar]
Increase of brain uptake of racemic 11C-verapamil [12]: 4.61 fold

Source: PMC3690436 (Journal of nuclear medicine : official publication, Society …, 2009)
